# In article PMC6039259 (Nature medicine, 2018):
# Experiments:
# primary astrocytes = test: A1 astrocyte induction by α-syn PFF-MCM in primary astrocytes; assay type: cell-based, mouse
# Procedure, shortened: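 Primary microglia and astrocytes come from P1 CD1 mouse whole brains. Mixed glia are grown 13 days, then split by CD11b positive selection: the bound fraction is microglia and the pour-off is astrocytes. Microglia get α-syn PFF with PBS or test compound (1 μM). Their conditioned medium is applied to astrocytes for 24 hrs, and GFAP is measured by immunoblot.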
# [1] = NLY01 accumulation in brain / BBB penetration; assay type: in vivo, mice
# [2] = tested on: astrocytes of ventral midbrain; test: qPCR of astrocytes from ventral midbrain of α-syn PFF injected mice; assay type: in vivo
# [3] = tested on: human dopaminergic (DA) neurons; test: Direct α-syn PFF toxicity in human DA neurons; assay type: cell-based; settings: direct treatment of DA neurons, NLY01 1 µM, human α-syn PFF 5 µg/ml
# Procedure, shortened: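 Viability is read three ways: alamarBlue per kit protocol, LDH activity in culture medium measured spectrophotometrically, and trypan blue counting. For trypan blue, neurons are trypsin-dissociated to single cells and mixed 1:1 with dye. Live and dead cells are counted on an automated cell counter, with three wells per condition.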
# human DA neurons = test: α-syn PFF-ACM toxicity in human DA neurons; assay type: cell-based; settings: NLY01 applied to the α-syn PFF treated microglia; alamarBlue, LDH, trypan blue, 5 days
# [4] = tested on: murine primary cortical cultures; test: α-syn PFF-ACM toxicity in murine primary cortical neurons; assay type: cell-based, mouse
# Procedure, shortened: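 Cortical neurons from E15.5 CD1 embryos are grown in B-27 Neurobasal medium on poly-L-lysine. ACM is made by giving astrocytes 24 h of α-syn PFF-MCM, with or without test compound on the microglia. It is collected with protease inhibitors, concentrated about 50X (10 kDa cutoff) and dosed at 15 μg/ml total protein. Nuclei are stained with Hoechst (7 μM) and PI (2 μM) and counted by computer, relative to control wells.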
# human recombinant GLP-1R = human recombinant GLP-1R (Homo sapiens, UniProt P43220); test: cAMP production in GLP-1R transfected HEK-293/CRE-LUC/GLP1R cells; assay type: cell-based
# [5] = tested on: α-syn PFF injected C57BL6 mice; test: Intrastriatal α-syn PFF mouse model of sporadic PD; assay type: in vivo
# hA53T α-syn Tg mice = test: hA53T α-synuclein transgenic mouse model; assay type: in vivo
# primary microglia = test: α-syn PFF-induced activation of primary microglia; assay type: cell-based, mouse
# Procedure, shortened: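 Primary mouse microglia, CD11b-selected from P1 mixed glia, are pretreated with test compound (1 μM), then given α-syn PFF (1 μg/ml). PFF is endotoxin-depleted recombinant mouse α-syn, stirred a week at 37 °C and sonicated. For qPCR, total RNA is normalized to β-actin by 2^−ΔΔCt, with n=3 independent cultures. Cytokines in medium collected 18 hrs post-PFF are measured by mouse cytokine ELISA array.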
# [6] = 3 mg/kg s.c. twice a week for five months
# human recombinant GLP-1R, sequence (P43220 24-463): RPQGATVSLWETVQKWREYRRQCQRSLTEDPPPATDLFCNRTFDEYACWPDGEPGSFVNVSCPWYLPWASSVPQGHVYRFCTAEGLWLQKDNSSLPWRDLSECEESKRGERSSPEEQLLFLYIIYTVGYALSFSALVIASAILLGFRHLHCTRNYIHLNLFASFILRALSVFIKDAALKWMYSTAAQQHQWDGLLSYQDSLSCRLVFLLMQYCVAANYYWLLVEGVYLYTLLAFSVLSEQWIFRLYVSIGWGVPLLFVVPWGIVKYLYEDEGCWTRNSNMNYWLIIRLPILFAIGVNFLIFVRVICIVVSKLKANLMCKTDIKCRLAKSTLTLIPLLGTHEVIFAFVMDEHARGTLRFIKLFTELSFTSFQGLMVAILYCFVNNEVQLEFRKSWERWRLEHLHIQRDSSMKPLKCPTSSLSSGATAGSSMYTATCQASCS
substance,measurement,setting,value
"His-Gly-Glu-Gly-Thr-Phe-Thr-Ser-Asp-Leu-Ser-Lys-Gln-Met-Glu-Glu-Glu-Ala-Val-Arg-Leu-Phe-Ile-Glu-Trp-Leu-Lys-Asn-Gly-Gly-Pro-Ser-Ser-Gly-Ala-Pro-Pro-Pro-Ser-Cys(PEG50K)-NH2 [NLY01, pegylated [Cys^40]Exendin-4]",α-syn PFF-MCM induced GFAP,"primary astrocytes; NLY01 1 μM, 24 hrs, immunoblot",blocked
same,induction of A1 astrocytic specific markers,"primary astrocytes; NLY01 treatment of microglia, but not that of astrocytes",prevents
same,brain levels,"[1]; ten-month-old hA53T Tg mice, 3 mg/kg",reaches high brain levels
same,blood-brain barrier penetration,[1]; wild type (WT) mice,efficiently penetrates the blood-brain barrier
same,α-syn PFF induced A1 astrocyte specific transcripts,[2],prevented
same,induction of C3 mRNA in isolated astrocytes,[2]; n=4,blocks
same,"protection against α-syn PFF induced cell death (alamarBlue, LDH, trypan blue)",[3],fails to protect
same,α-syn PFF-ACM induced cell death,human DA neurons,significantly prevents
same,α-syn PFF-ACM induced cell death,"[4]; NLY01 (1 µM) applied to the α-syn PFF treated microglia, Hoechst/PI, 48 hrs",significantly prevents
same,p-α-syn ser129 levels induced by α-syn PFF-ACM,[4]; pretreatment of NLY01 in microglia,significantly reduced
same,biologic activity in vitro relative to Exendin-4,human recombinant GLP-1R,comparable biologic activity
same,"Triton X-100 insoluble α-syn and p-α-syn ser129, western blot",[5]; [6],significantly reduces
same,α-syn PFF induced reduction in striatal TH immunoreactivity and striatal TH and DAT protein,[5]; [6],rescued
same,"p-α-syn ser129 immunoreactivity in striatum, ventral midbrain and TH neurons","[5]; 3 mg/kg s.c. twice a week for five months, from one month after α-syn PFF",significantly reduces
same,α-syn PFF induced loss of TH and Nissl positive neurons in the SNpc,"[5]; 3 mg/kg s.c. twice a week for five months, n=10",prevented
same,ipsilateral amphetamine induced rotation,"[5]; 5 mg/kg amphetamine i.p., six months after α-syn PFF",prevented
same,α-syn PFF induced GFAP immunoreactivity and GFAP level in the ventral midbrain,[5]; immunohistochemistry and western blot,blocked
same,"α-syn PFF induced mRNA for Il1a, Il1b, Tnfα, C1qa, Il6 in ventral midbrain","[5]; qPCR, n=4",blocked
same,behavioral deficits in accelerating rotarod test and pole test,[5]; six months after α-syn PFF,significantly reduces the behavioral deficits
same,"contralateral forepaw touches, cylinder test",[5]; six months after α-syn PFF,restored
same,"increase in grooming time and reduction in rearing, cylinder test",[5]; six months after α-syn PFF,restored
same,Iba-1 immunoreactivity and microglial density in the SNpc,[5]; six months post injection,significantly reduces
same,prolongation of lifespan,"hA53T α-syn Tg mice; 3 mg/kg s.c. twice a week from six months of age, n=20",over 100 days
same,"p-α-syn ser129 immunoreactivity, aggregated α-syn and ubiquitin immunoreactivity","hA53T α-syn Tg mice; 3 mg/kg, brainstem",reduction
same,"microglial and astrocytic activation (Iba-1, GFAP immunoreactivity)",hA53T α-syn Tg mice; brainstem,significantly attenuates
same,increase of C3 mRNA,hA53T α-syn Tg mice; ten-month-old hA53T α-syn Tg mice,prevented
same,uptake of α-syn PFF in microglia,primary microglia,does not interfere
same,"α-syn PFF induced C1q and TNFα release into media, western blot",primary microglia; NLY01 1 µM pretreatment,significantly inhibited
same,"α-syn PFF induced protein levels of IL-1α, TNFα, IL-1ß, C1q, ELISA","primary microglia; NLY01 1 μM pretreatment, MCM 18 hrs after α-syn PFF",reduced
same,"α-syn PFF induced mRNA for Il1a, Il1b, Tnfα, C1qa, Il6, qPCR","primary microglia; NLY01 1 μM pretreatment, α-syn PFF 1 μg/ml",significantly reduces
same,"α-syn PFF induced cytokines (IL-1α, TNFα, IL-1ß, IL-6, leptin), ELISA cytokine array","primary microglia; primary microglia, α-syn PFF 1 µg/ml",reduces
same,NF-kB pathway,primary microglia; α-syn PFF-induced NF-kB nuclear translocation and phosphorylation,inhibits
